Only a selection was taken, and hits are over-represented in it overall.
Apaf-1 act: human Apaf-1 activation. AID 489031. activity change, negative = activation, % at 20 µM. O14727. 0.31% of 330,000 active. Apaf-1 apoptosome caspase-3 activation, DEVD-Rh110 fluorescence; hits give low values;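 active = activity change at or below -40% at 20 µM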
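System: Reconstituted apoptosome of Apaf-1, cytochrome c, caspase-9, procaspase-3 | Reagent: dATP, cytochrome c, and (Z-DEVD)2-Rh110 caspase-3 substrate | Times: 30 min compound preincubation and 50 min reaction, both room temperature | Detection: Caspase-3-released Rh110 fluorescence, 540 nm emission, 480 nm excitation | Measure: Caspase-3 activity via Apaf-1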
Rh110 interf act: Rh110 signal interference in Apaf-1 activator counter-screen. shares compounds with Apaf-1 act. Rh110 fluorescence interference, quenched caspase reaction, Ex480/Em540. fluorescence interference (activity change), % at 20 µM, hits read low. 980 tested, under 10 active;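 active = mean activity change at or below -40% when tested at 20 µM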
Apaf-1 act conf: Apaf-1 (human) activation, single-dose confirmed | shares compounds with Apaf-1 act | reconstituted apoptosome caspase-3 activity, DEVD-Rh110 fluorescence; hits give low values | activity change, negative = activation, % at 20 µM | 5% of 980 active | AID 504617;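 active = mean activity change at or below -40%, meaning activation of 40% or more, at 20 µM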
Apaf1 act interf: Apaf-1 activator counter-screen fluorescence artifact; shares compounds with Apaf-1 act; fluorescence interference counterscreen, Apaf-1 activator assay; EC50, µM; 55 tested, under 10 active; AID 588592; call rule not given here
Numbers without * were called inactive; . = not tested or not shown; + = active, no number.

SMILES | Apaf-1 act | Rh110 interf act | Apaf-1 act conf | others
CC(=O)N1CCN(c2ccc(NCc3ccc(-c4cccc(Cl)c4)o3)cc2)CC1 | 42.8 | . | .
COc1ccc2c(c1)Cc1sc(NC(=O)c3cccnc3)nc1-2 | 88.6 | . | .
CCOC(=O)C1=C(C)Nc2nc(SCC)nn2C1c1ccc(OC)cc1 (centres undefined) | -55.6* | 15.5 | 15.5
Cc1ccc(NC(=O)c2ncn(CC(=O)N[C@H](CO)Cc3c[nH]c4ccccc34)n2)cc1C | 74.3 | . | .
CC(C)=CCC/C(C)=C/CNC(=O)C[C@H]1C[C@H](C(=O)N2CCOCC2)[C@@]2(C)c3[nH]c4cc(-c5ccco5)ccc4c3CCN2C1=O | 44.4 | . | .
O=C(/C=C/c1cc[n+](CC(=O)c2ccc3cccc4c3c2CC4)cc1)c1ccc2cccc3c2c1CC3 | 58.5 | . | .
CC(C)CC(=O)NC(=S)Nc1ccccc1F | -79.7* | -7.1 | 11.2
CCCCCC(=O)Nc1ccc(N2CCN(S(C)(=O)=O)CC2)cc1 | -522.9* | 6.2 | 12.2
COc1ccc(C2C(C(=O)c3ccco3)=C(O)C(=O)N2CCCn2ccnc2)c(OC)c1 (centres undefined) | 57.2 | . | .
COc1ccc2nc3cc(Cl)ccc3c(Nc3cc(CN4CCCC4)c(O)c(CN4CCCC4)c3)c2n1 | 62.4 | . | .
Nc1ccc(N2CCOCC2)c2nonc12 | 84.2 | . | .
Cc1ccc(S(=O)(=O)N(C)c2ccccc2C(=O)NC2CCCC2)cc1 | -58.6* | 4.0 | 14.2
CCCC[n+]1ccn(C2=C([O-])c3ccccc3C(=O)/C2=N\S(=O)(=O)c2ccc(Cl)cc2)c1 | 51.8 | . | .
C#CCOCCOCCOCCNc1nc(N2CCOCC2)nc(N2CCN(C(=O)[C@H](CCCCN)n3cc(CN)nn3)CC2)n1 | 48.5 | . | .
Cc1ccc2c(c1)C(=O)C(=O)N2Cc1ccc(Cl)cc1 | 40.0 | . | .
COC(=O)c1ccccc1N/C=C1\CCc2c(c(C)nn2-c2ccccn2)C1=O | 69.3 | . | .
COc1cc2[nH]c(=O)n(Cc3ccc(C(=O)NC4CCCC4)cc3)c(=O)c2cc1OC | -52.8* | 6.7 | 3.4
CC(=O)CCc1ccc(OCC(O)CNC2CCCc3ccccc32)cc1 (centres undefined) | 65.0 | . | .
CC(=O)c1cccc(-c2ccc3c(=O)[nH]c(Nc4ccccc4)cc3c2)c1 | 96.2 | . | . | Apaf1 act interf=>100
C#CCOCCOCCOCCNc1nc(N2CCN(C(=O)CCCCCCCCCCNC(=O)Cn3cc(CCCCCN)nn3)CC2)nc(N2CCN(C(=O)CCCCCCCCCCNC(=O)[C@@H]([C@H](C)O)n3cc(C)nn3)CC2)n1 | 49.1 | . | .
CN1CCc2cccc3c2C1Cc1ccc(O)c(O)c1-3 (centres undefined) | 49.6 | . | .
Fc1ccccc1NC(=S)Nc1cccc2cnccc12 | 97.4 | . | .
COc1cc(/C=C/C(=O)OCC(=O)Nc2ccc(C)cc2[N+](=O)[O-])ccc1O | -93.7* | -2.0 | -37.1
OC(CNc1ccccc1)COc1ccc(OCC(O)CNc2ccccc2)cc1 (centres undefined) | -141.3* | 2.9 | 5.4
CN(C)C/C=C/C(=O)Nc1cccc(-c2c[nH]c3ncnc(Oc4ccc(NC(=O)CC(=O)Nc5ccc(F)cc5)cc4F)c23)c1 | 63.0 | . | .
SMILES | Apaf-1 act | Rh110 interf act | Apaf-1 act conf | others
Cc1nnc(SCC(=O)NCc2ccco2)n1Cc1ccccc1 | -428.3* | -4.6 | 13.1
O=C(NCc1ccc2c(c1)OCO2)c1ccc2snnc2c1 | -181.2* | -0.6 | 9.8
O=C(NCCCn1ccnc1)C1c2ccccc2Oc2ccccc21 | -417.5* | -2.8 | 8.4
CCOc1ccc(-c2cc(C(=O)NCCCn3ccnc3)c3cc(Br)ccc3n2)cc1 | 42.5 | . | .
Cc1ccc(NC2=C(NC(=O)c3ccccc3)C(=O)c3ccccc3C2=O)cc1Cl | 67.3 | . | .
C#CCOCCOCCOCCNc1nc(N2CCN(C(=O)[C@H](CCCN=C(N)N)n3cc(C(N)[C@@H](C)CC)nn3)CC2)nc(N2CCN(C(=O)[C@H](CCCCN)n3cc([C@@H](N)[C@H](C)CC)nn3)CC2)n1 (some centres undefined) | 49.9 | . | .
C=C(C)C(=O)Nc1cccc(C2=NOC3(C2)C[C@@H](C(N)=O)N(C(=O)c2cc([N+](=O)[O-])cc([N+](=O)[O-])c2C)C3)c1 (some centres undefined) | -106.8* | -2.6 | -128.3* | Apaf1 act interf=>100
CS(=O)(=O)NN1C(=O)c2ccccc2NC1c1ccccc1O (centres undefined) | -64.1* | -0.3 | 0.1
COc1cc(/C=C/C(=O)OCC(=O)Nc2cc(C)c(C)cc2[N+](=O)[O-])ccc1O | -70.6* | -3.1 | -27.1
Oc1ccc(/C=N/Nc2cc(N3CCCC3)nc(N3CCCC3)n2)cc1 | 97.4 | . | .
